Compounds with a hit are over-represented: about 4.9% of the library has one in this group of screens.
STAT3 act: IL-6 driven STAT3 reporter potentiators, primary screen, U3A cells, luciferase, luminescence, MLSCN library. IL-6 STAT3-luciferase reporter; 100% = signal with IL-6 EC80 alone. activation (% of control), % at 5.6 µM. 190,000 tested, 0.91% active;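 active means activation above the screen-wide mean of compound activation plus 3 SD, cut at about 130% in these data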
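Test system: human U3A cells carrying STAT3-luciferase construct; control set: IL-6-only wells as 100% reference; timing: compound pre-incubation 1 h before IL-6, then 6 h stimulation at 37 °C; also added: IL-6 stimulus at 33 ng/mL final; evaluation: % activation versus median of IL-6-stimulated wells; detection: reporter luminescence signal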
STAT1 inh: STAT1 signaling inhibitors, primary screen, cell-based, HTS, luciferase reporter | NIH 3T3 STAT1-luciferase reporter, IFN-gamma, luminescence | inhibition, % at 5.5 µM | 200,000 tested, 0.35% active | AID 920, 2007;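 active means inhibition above a set limit, the mean inhibition across all tested compounds plus 3 SD, cut at about 34% in these data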
NF-kB expr up: activators of NF-kB expression in neurons, primary screen, cell-based, HTS | human neuronal cells, NF-kB reporter expression; stronger effect = higher value | fold change at 12.5 µM | 190,000 tested, 1.6% active; in the data active means fold change above about 3.3
STAT3 blocker: IL-6 driven STAT3 reporter inhibitors, primary screen, U3A cells, luciferase, luminescence, MLSCN library | IL-6 STAT3-luciferase reporter; host cell line lacks STAT1 | inhibition, % at 5.5 µM | 190,000 tested, 0.89% active | AID 862, 2007;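 active means inhibition above the mean inhibition across all screened compounds plus 3 SD, cut at about 44% in these data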
APP 5'UTR act: activators of APP 5'UTR luciferase reporter, primary screen, SH-SY5Y cells | AID 1276, 2008 | SH-SY5Y APP 5'UTR luciferase reporter, luminescence; zero percent = DMSO vehicle wells | 190,000 tested, 1% active | activation, % at 2 µM;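 active means activation above a set limit, based on mean plus 3 SD of controls, cut at about 140% in these data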
STAT1 activator: STAT1 signaling activators, primary screen, cell-based, HTS, luciferase reporter; NIH 3T3 STAT1-luciferase reporter, IFN-gamma, luminescence; 100% = IFN-gamma alone, no compound; activation (% of control), % at 5.5 µM; 200,000 tested, 2.6% active;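 active means activation above the screen-wide mean activation plus 3 SD, cut at about 130% in these data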
A number is an active result; i = inactive; nt = no result given.

SMILES	STAT3 act	STAT1 inh	NF-kB expr up	STAT3 blocker	APP 5'UTR act	STAT1 activator
c1ccn2cc(-c3ccc4c(c3)OCCO4)nc2c1	i	60	i	90	i	i
CN=c1scc(-c2ccc([N+](=O)[O-])cc2)n1/N=C/c1ccco1	i	i	i	i	196	i
CCn1cnc2sc(C(=O)Oc3cccc(C)c3)c(C)c2c1=O	i	i	i	i	i	132
Nc1c(N=Nc2ccccc2F)c(=O)[nH]n1-c1ccccc1	i	i	i	i	i	134.5
Fc1cccc(NCc2ccoc2)c1	i	i	i	i	i	i
CCOC(=O)/C=C/C(=O)Nc1nccs1	i	i	i	i	i	i
CC(C)c1ccc(/C=C/c2ccc(=O)n(C)n2)cc1	i	i	7.5	i	i	131
NC(=O)c1cc2ccc(O)cc2oc1=Nc1ccccc1	i	i	i	i	i	130.5
O=C(NC1=NCCS1)c1ccccc1OCc1ccccc1Cl	i	i	i	i	i	i
O=C(N/N=C/c1cn(-c2ccccc2)nc1-c1ccc2c(c1)OCCO2)c1ccncc1	i	i	i	i	i	148
O=C1c2ccccc2NC(c2ccco2)N1/N=C/c1ccco1 (configuration not stated)	i	i	i	i	i	i
Fc1ccccc1-c1nc2ccccc2[nH]1	i	i	i	i	i	134
Cc1ccc(Nc2nc(COC(=O)C3CC3)cs2)cc1	i	i	3.6	i	i	i
CCOC(=O)Nc1sc(C)c(C)c1C(N)=O	i	i	i	i	i	i
O=C(CCc1ccccc1)N1CCN(c2ccc(F)cc2)CC1	i	i	i	i	i	i
CC(=O)N(c1ccccc1)c1nnc(-c2cnc(C)cn2)s1	i	i	3.5	i	137	i
COC(=O)c1ccc([C@@H]2C[C@H]3CN(Cc4cccnc4)C(=O)[C@]34CCCN24)cc1	i	i	i	i	i	i
Clc1ccccc1Cn1nnc(-c2cccs2)n1	i	i	i	i	i	143
COc1ccc(C(=O)/C=C/c2cccs2)c(OC(=O)c2cccc([N+](=O)[O-])c2)c1	i	i	6.01	i	i	i
O=C(/C=C/c1ccccc1)NC(=S)Nc1ccc(CN2CCOCC2)cc1	i	i	i	i	i	i
O=C(Nc1nnc(-c2ccccc2)s1)c1ccc(F)cc1	i	i	i	i	i	i
N#Cc1c(/N=C/c2ccco2)sc2c1CCCCC2	i	i	i	i	i	138
Cc1oc(-c2ccc(Cl)cc2)nc1CN1CCCC(C(=O)NCc2ccco2)C1 (configuration not stated)	i	i	i	i	i	i
Cc1ccc(CNC(=O)CCC2CCCN(C(=O)c3ccc4c(c3)OCO4)C2)o1 (configuration not stated)	i	i	i	i	i	i
COc1ccc(NC(=O)c2cc(C(C)C)on2)cc1OC	i	i	i	i	i	i
SMILES	STAT3 act	STAT1 inh	NF-kB expr up	STAT3 blocker	APP 5'UTR act	STAT1 activator
Cc1nn(CCO)c2nc(-c3cccs3)cc(C(F)(F)F)c12	i	i	i	i	i	i
Cc1ccc(OCC(=O)NCc2ccccn2)c(Br)c1	i	i	i	i	i	140.8
COc1ccc(C(=O)/C=C/N(C)C)cc1	i	i	i	i	i	i
Cc1ccc(C(=O)Nc2nc(C(C)(C)C)cs2)s1	i	i	5	i	i	146
FC(F)C(F)(F)C(F)(F)C(F)(F)c1cc(-c2ccccc2)n[nH]1	i	i	5.1	i	i	i
CC1=CN2C(=N)/C(=C/c3ccc(Sc4ccc(C)cc4)o3)C(=O)N=C2S1	i	i	i	i	i	i
Cc1ccc(NC(=O)N2CCc3ccccc3C2)cc1	i	i	3.5	i	i	148
Fc1ccccc1NC(=S)N1CCC(c2ccccc2)C1 (configuration not stated)	i	i	i	i	i	146
Cc1ccc(-c2nnc(Nc3ccccc3)o2)cc1	i	72	i	101	i	i
COc1ccc(S(=O)(=O)N2CCOCC2)cc1NC(=O)CSc1nnc2ccccn12	i	i	i	i	i	i
CCOc1cccc(C(=O)Nc2nc(-c3ccc(S(=O)(=O)N4CCOCC4)cc3)cs2)c1	i	35	i	i	i	i
CC(=O)NS(=O)(=O)c1ccc(NC(=O)CN2C(=O)C3C4C=CC(C4)C3C2=O)cc1 (configuration not stated)	i	i	i	i	i	i
Cc1cc(C)nc(N/N=C/c2sccc2C)n1	i	i	i	i	i	i
CC(=O)c1ccc(N2CCN(C(=S)Nc3cccc(F)c3)CC2)cc1	i	i	i	i	i	i
CC(C)(C)c1ccc(-c2nnc(SCC(=O)NC3CCS(=O)(=O)C3)n2N)cc1 (configuration not stated)	i	i	i	i	i	i
COc1ccc(/C=C/C(=O)c2ccc(O)cc2)cc1CN1CCOCC1	i	i	3.7	i	i	i
COc1ccc(NS(=O)(=O)c2cc(NC(=O)Cn3cnc4c3c(=O)n(C)c(=O)n4C)ccc2C)cc1	i	i	i	i	i	i
CC(=O)c1c(C)[nH]c(C(=O)Nc2ccccc2N2CCOCC2)c1C	i	i	i	i	i	i
CC(C)C[C@@H]1NC(=O)[C@H](Cc2ccc(O)cc2)NC(=O)[C@H](CCC(N)=O)NC(=O)c2cc([N+](=O)[O-])cc(I)c2NCC[C@@H](C(N)=O)NC1=O	i	i	i	i	i	i
C=CCNc1ncnc2c1cnn2-c1cccc(C)c1	i	i	4.97	i	211.9	141.5
CCc1nnc2c3cnn(-c4ccccc4)c3ncn12	i	i	i	i	i	133
Cc1nn(C)cc1CN1CCCC(C(=O)c2ccc(-c3ccccc3)cc2)C1 (configuration not stated)	i	i	i	i	i	i
CCCCNS(=O)(=O)c1ccc2nc(-c3cccs3)cc(C(=O)NCC(OC)OC)c2c1	i	i	i	i	i	i
Cc1cccc(/C=N/Nc2ccc3ccccc3n2)c1	i	90.3	i	101.6	i	i
Cc1ccc(/C=C/C(=O)O)cc1S(=O)(=O)NC1CCS(=O)(=O)C1 (configuration not stated)	i	i	i	i	i	i
COC(=O)c1cccc(NC(=O)c2onc3c2CCCC3)c1	i	i	10.4	i	i	149.6
O=C(Nc1ccc(N2CCOCC2)c(Cl)c1)c1cccnc1Cl	i	i	i	i	i	i
COCCn1c(-c2ccccc2)csc1=Nc1cccnc1	i	i	i	i	i	i
O=C(CNC(=O)c1ccc(S(=O)(=O)N2CCCC2)cc1)N/N=C/c1ccco1	i	i	i	i	i	i
Cc1nc(C)c(C(=O)NCc2ccc(Cl)cc2)o1	i	i	i	i	i	i
